Bioassay records from PubChem BioAssay.
miR122 inh: miR-122 Renilla sensor signal increase in Huh7, primary screen, miR-122 inhibitor project, cell-based, single point, plate reader; Huh7 miR-122 Renilla luciferase sensor, 48 h; neutral wells = 0, positive control = 100; activation (reporter increase), % at 12.5 µM; hit rate 0.3% among 340,000; AID 602342, 2012;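 active means mean replicate activation score at least 90 and every replicate individually at or above 90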;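 further: higher luciferase means less miR-122 activity so hits act as miR-122 inhibitors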
CFTR F508del cor: F508del CFTR correction, initial screen, CFBE line, single point; CFBE cells, YFP halide quenching; stimulated with forskolin plus potentiator P3; % fluorescence drop versus neutral controls; activity (quench increase), % at 7.58 µM; hit rate 0.36% among 350,000;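 active means mean added fluorescence quench of at least 8% versus neutral control, with both replicates also reaching 8%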;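 further: cells transiently co-express mutant CFTR-F508del with the halide-sensitive YFP; corrector assay measuring rescue of mutant channel to the surface after 24 h compound exposure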
CAL PDZ FP-1: untagged CAL PDZ binding inhibitors, primary screen, biochemical, fluorescence polarization, HTS | hit rate 0.92% among 300,000 | AID 602252, 2012 | purified CAL PDZ, TMR-peptide fluorescence polarization, 1 h | inhibition, % at 24.9 µM;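 active means mean inhibition of at least 30% with at least half of replicates also reaching 30%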
PGC1a acetyl inh: inhibitors of PGC1a acetylation signal, primary screen, cell-based, U2OS, AlphaScreen, inhibitor mode; AlphaScreen anti-acetyl-lysine; with virally co-expressed GCN5 acetyltransferase; inhibition, % at 15.6 µM; hit rate 0.17% among 350,000;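 active means every replicate shows inhibition of at least 40%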
ARNT TACC3 PPI: disruptors of ARNT/TACC3 protein interaction, primary screen, biochemical, AlphaScreen, single concentration | Transforming acidic coiled-coil-containing protein 3 (Homo sapiens), Q9Y6A5 | AlphaScreen His-ARNT PAS-B/GST-TACC3 binding, luminescence; TACC3 fragment carries E629A point mutation | inhibition, % at 9.99 µM | hit rate 0.66% among 390,000 | AID 623870, 2012;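 active means mean inhibition of replicates at least 50% and at least half of replicates each reaching 50%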
CAL PDZ FP-2: CAL PDZ peptide-binding inhibitors, primary screen, biochemical, fluorescence polarization, Cer-tagged CAL PDZ, HTS | Golgi-associated PDZ and coiled-coil motif-containing protein (Homo sapiens), Q9HD26 | purified CAL PDZ, TMR-peptide fluorescence polarization, 1 h | inhibition, % at 20 µM | hit rate 0.02% among 330,000;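 active means highest replicate inhibition of at least 40%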
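System: tagged CAL PDZ domain. Schedule: 1 h room-temperature incubation prior to read. Signal: fluorescence polarization (mP). Measure: percent inhibition from loss of millipolarization.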
Large screens that a line does not name were inactive. Sampled rows, rich in hits. Any-hit rate of the full collection: about 1.7%.

CCCN(CC(=O)Nc1ccccc1C)C(=O)COc1c(C)cccc1C	CAL PDZ FP-1 44.7
Cc1cc(NS(=O)(=O)c2c(C(=O)N3CCOCC3)c(C)n(C)c2C)ccc1Br	CAL PDZ FP-1 78
O=C(CN1C(=O)NC2(CCCCC2)C1=O)Nc1ccc(F)cc1	none (no result: miR122 inh, CAL PDZ FP-1)
COCC#Cc1cnc2c(c1)C(=O)N([C@@H](C)CO)C[C@@H](C)[C@H](CN(C)C(=O)CCN1CCCCC1)O2	none (no result: CAL PDZ FP-1, CAL PDZ FP-2)
C[C@@H]1CN([C@@H](C)CO)C(=O)CCCn2nncc2CO[C@H]1CN(C)C(=O)Nc1cccc(C(F)(F)F)c1	none (no result: CAL PDZ FP-1, CAL PDZ FP-2)
COC(=O)[C@H]1[C@H](CO)[C@H]2Cn3c(ccc(-c4ccc(F)cc4)c3=O)[C@H]2N1C	none (no result: CAL PDZ FP-1, PGC1a acetyl inh, CAL PDZ FP-2)
COc1ccc(S(=O)(=O)NCCc2ccncc2)cc1	CAL PDZ FP-1 63 (no result: PGC1a acetyl inh)
COc1cc(C2C(C#N)=C(SC)NC3=C2C(=O)CCC3)ccc1O (stereo unspecified)	CAL PDZ FP-1 89
N/C(=N\OC(=O)CCCOc1ccccc1)c1ccc([N+](=O)[O-])cc1	PGC1a acetyl inh 90.1
Cc1ccc(N2CCN(CCCCN3C(=O)C4CCCN4C3=O)CC2)cc1 (stereo unspecified)	CAL PDZ FP-1 63 (no result: miR122 inh, CFTR F508del cor, PGC1a acetyl inh)
Cc1nn(C)c(Oc2ccccc2)c1CCNS(=O)(=O)c1ccc(Cl)cc1	none (no result: CFTR F508del cor)
CC(C)NC(=O)Nc1ccc2c(c1)CC(=O)N([C@H](C)CO)C[C@H](C)[C@@H](CN(C)C(=O)Nc1ccc(C(F)(F)F)cc1)O2	none (no result: CAL PDZ FP-1, CAL PDZ FP-2)
COc1ccc(-c2cc(C(=O)O)sc2C)cc1	CAL PDZ FP-1 44 (no result: miR122 inh)
c1ccc2c(c1)sc1nnnn12	none (no result: CFTR F508del cor)
Cc1ccccc1C(=O)Nn1cnnc1	none (no result: CAL PDZ FP-1)
COc1cccc2c1C(=O)c1c(O)c3c(c(O)c1C2=O)CC(O)(C(=O)CO)CC3OC1CC(N(C)C)C(O)C(C)O1 (stereo unspecified)	CFTR F508del cor 25.2
O=C(COC(=O)Cc1cccs1)Nc1ccccc1Cl	none (no result: miR122 inh, PGC1a acetyl inh)
CCCCn1c(CN2CCN(c3cccc(Cl)c3)CC2)nc2c1c(=O)[nH]c(=O)n2C	CFTR F508del cor 13.7 (no result: miR122 inh)
CCNC(=O)c1ccccc1NC(=O)C1CC(=O)N(C(C)C)C1 (stereo unspecified)	CAL PDZ FP-1 62
CCCC(=O)Nc1cc(S(=O)(=O)N2CCCCC2)ccc1N1CCOCC1	CAL PDZ FP-1 58.7
O=Cc1cc(N=Nc2ccc(S(=O)(=O)O)cc2)ccc1O	none (no result: miR122 inh, PGC1a acetyl inh)
Cc1ccc(NC(=O)CSc2nnc(CSc3nc(C)cc(C)n3)n2Cc2ccco2)c(C)c1	none (no result: CFTR F508del cor)
CCOC(=O)C1=C(C)N=c2s/c(=C3\C(=O)Nc4ccccc43)c(=O)n2C1c1ccc2c(c1)OCO2 (stereo unspecified)	miR122 inh 91 (no result: CFTR F508del cor, PGC1a acetyl inh)
O=S(=O)(Nc1ccc(N2CCOCC2)cc1)c1cc(Cl)ccc1Cl	miR122 inh 94
C[C@H](CO)N1C[C@H](C)[C@H](CN(C)S(=O)(=O)c2cn(C)cn2)Oc2ncc(-c3cccc(F)c3)cc2C1=O	none (no result: CAL PDZ FP-1, CAL PDZ FP-2)
CCC(=O)Nc1cccc(NC(=O)c2ccc3c(c2)OCO3)c1	CAL PDZ FP-1 50 (no result: CFTR F508del cor)
O=C(c1csc2ccccc12)N1CCN(c2ccc(Cl)c(Cl)c2)CC1	none (no result: CFTR F508del cor)
COc1cccc(C(=O)Nn2cnnc2)c1OC	PGC1a acetyl inh 74.9
NC(=O)C1=CC2C3C=CC2(O)C(=O)OC3O1 (stereo unspecified)	miR122 inh 136
Cc1cc(Nc2ccc(Br)cc2)n2nc(C)nc2n1	ARNT TACC3 PPI 11 (no result: miR122 inh, CAL PDZ FP-1, PGC1a acetyl inh)
O=C(CN1C(=O)NC2(CCCCCCC2)C1=O)Nc1ccc(Br)cc1	CFTR F508del cor 9.1 (no result: miR122 inh, ARNT TACC3 PPI)
O=C(CN1CCOc2ccccc21)NCc1ccc(Cl)cc1	CFTR F508del cor 9.2 (no result: miR122 inh, CAL PDZ FP-1, PGC1a acetyl inh)
COc1ccc(C(=O)/C(=C\c2ccco2)N2C=CC=CC2=C(C#N)C#N)cc1	PGC1a acetyl inh 71.3 (no result: CFTR F508del cor)
COCC(=O)N(C)C[C@H]1Oc2cc(C3=CCCC3)ccc2S(=O)(=O)N([C@@H](C)CO)C[C@@H]1C	none (no result: miR122 inh, CAL PDZ FP-1, CAL PDZ FP-2)
CCC(=O)N1CCC2(CC1)Oc1ccc(Cl)cc1C(=O)C21CC(c2ccccc2)=NO1 (stereo unspecified)	none (no result: PGC1a acetyl inh)
Brc1ccc(-c2nn3c(-c4ccccn4)nnc3s2)o1	ARNT TACC3 PPI 68 (no result: CFTR F508del cor, PGC1a acetyl inh)
Cc1noc(C)c1NC(=O)Nc1cccc2c1O[C@@H](CN(C)Cc1ccc(C(F)(F)F)cc1)[C@H](C)CN([C@@H](C)CO)C2=O	none (no result: CAL PDZ FP-1, CAL PDZ FP-2)
O=C(N[C@H]1CC[C@@H](CCNS(=O)(=O)c2ccc(F)cc2)O[C@H]1CO)C1CCCC1	none (no result: CAL PDZ FP-1, CAL PDZ FP-2)
O=C1CSC(c2ccc([N+](=O)[O-])cc2)N1CCN1CCCCC1 (stereo unspecified)	CAL PDZ FP-1 44 (no result: miR122 inh)
COc1cc(Br)c(/C=C/c2ccc3cccc(O)c3n2)cc1OC	none
O=S(=O)(NCCc1ccncc1)c1ccc(Br)cc1	miR122 inh 192 (no result: CFTR F508del cor, PGC1a acetyl inh)
COc1ccc(C(C)(C)C)cc1S(=O)(=O)n1ccnc1C	miR122 inh 95 (no result: CAL PDZ FP-1)
CCCN1[C@@H]2c3ccc(-c4ccc(F)cc4)c(=O)n3C[C@H]1[C@H](CO)[C@H]2C(=O)NCCc1cn(C)cn1	none (no result: CAL PDZ FP-1, CAL PDZ FP-2)
COc1cccc(S(=O)(=O)N[C@H]2CC[C@H](CC(=O)NCc3ccc(F)cc3)O[C@@H]2CO)c1	PGC1a acetyl inh 55 (no result: miR122 inh, CAL PDZ FP-1, CAL PDZ FP-2)
CNC[C@H]1Oc2ccc(NC(=O)Nc3ccccc3)cc2CC(=O)N([C@@H](C)CO)C[C@H]1C	none (no result: CAL PDZ FP-1, CAL PDZ FP-2)
Cc1ccc2cccc(NC(=O)c3ccc(Br)o3)c2n1	CAL PDZ FP-1 70 (no result: CFTR F508del cor)
CCCC(=O)N1CCN(c2ccc(NC(=S)NC(=O)c3cccc(C)c3)cc2)CC1	CAL PDZ FP-1 75 (no result: miR122 inh)
C=CCN(c1ccc(C(=O)Nc2ccc3c(c2)OCO3)cc1)S(C)(=O)=O	PGC1a acetyl inh 93
CO[C@@H]1CN(C)C(=O)c2ccc(NC(=O)c3cnccn3)cc2OC[C@@H](C)N(C(=O)c2cnccn2)C[C@H]1C	none (no result: miR122 inh, CAL PDZ FP-1, CAL PDZ FP-2)
COCC(=O)Nc1ccc2c(c1)C(=O)N(C)C[C@@H](OC)[C@H](C)CN(Cc1ccccc1OC)[C@H](C)CO2	none (no result: CAL PDZ FP-1, PGC1a acetyl inh, CAL PDZ FP-2)
COc1ccc(-n2c(C)c(C(C)=O)c3cc(OCC(N)=O)ccc32)cc1	CAL PDZ FP-1 38
